# Assay results collected from several papers.
# Compare with care: the assays were run in different laboratories.
# Target: Muscarinic acetylcholine receptor M5 (CHRM5, Homo sapiens, UniProt P08912)
# Concentration: 10 µM
# Residues used in one study (P08912 1-532): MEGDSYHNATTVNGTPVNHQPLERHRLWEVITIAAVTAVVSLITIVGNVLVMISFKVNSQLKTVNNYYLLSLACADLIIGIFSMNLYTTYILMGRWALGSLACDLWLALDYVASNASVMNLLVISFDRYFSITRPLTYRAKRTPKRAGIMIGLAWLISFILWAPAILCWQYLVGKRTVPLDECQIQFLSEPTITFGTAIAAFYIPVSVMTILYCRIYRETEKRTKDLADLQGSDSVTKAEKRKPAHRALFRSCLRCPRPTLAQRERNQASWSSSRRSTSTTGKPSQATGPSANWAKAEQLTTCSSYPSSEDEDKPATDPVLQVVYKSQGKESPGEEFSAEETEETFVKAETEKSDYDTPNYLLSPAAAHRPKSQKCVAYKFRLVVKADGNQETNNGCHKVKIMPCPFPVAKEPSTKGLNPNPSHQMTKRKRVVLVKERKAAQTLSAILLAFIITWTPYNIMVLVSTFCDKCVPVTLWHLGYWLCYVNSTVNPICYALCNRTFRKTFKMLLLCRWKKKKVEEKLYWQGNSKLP
Structure (SMILES),read-out,technique,inhibition
CCCNc1nc2ccccc2n1Cc1ccc(Cl)cc1,ligand displacement,,14.5%
COc1cc(NC(C)=O)c(Cl)cc1C(=O)Nc1nccs1,cell-free assay,,-6.1%
CO[C@@H](C)c1c(Nc2ccc([C@H](N(C)C(=O)C3CCS(=O)(=O)CC3)C(F)(F)F)cc2)cnc2cc(Cl)nn12,ligand displacement,,14.6%
CN(C(=O)n1cnc(-c2ccc[n+]([O-])c2)c1)C1CCCCC1,cell-free assay,,8.59%
CCN(CC)c1ccc(C2Nc3ccc(C(=O)c4ccccc4)cc3NC3=C2C(=O)CC(C)(C)C3)cc1 (centres unmarked),ligand displacement,radioligand,20%
O=C(c1ccc(Cl)cc1)N(Cc1ccccc1)C1CCCCC1,cell-free assay,,-9.6%
N#Cc1cc(Cn2c(N3CCCC3)nc3ccccc32)ccc1F,ligand displacement,,10.9%
CNC(=N)NCCC[C@H](NC(=O)[C@H](CC(C)C)NC(=O)NNC(=O)[C@H](Cc1ccccc1)NC(=O)[C@H](CO)NC(=O)[C@H](CC(N)=O)NC(=O)[C@@H](Cc1ccncc1)NC(=O)[C@H](N)Cc1ccc(O)cc1)C(=O)N[C@@H](Cc1ccccc1)C(N)=O,ligand displacement,,14.9%
